Results on two molecules are retold here after ChEMBL document CHEMBL3124924, “Bifunctional ethyl 2-amino-4-methylthiazole-5-carboxylate derivatives: synthesis and in vitro biological evaluation as antimicrobial and anticancer agents” (2014).

Experiment [1] relates to Candida albicans. Put plainly: Antifungal activity against Candida albicans ATCC 10231 assessed as growth inhibition at 1 mg/mL after 48 hrs by agar-cup diffusion method. The experiment is classed as functional. Particulars: ATCC 10231, 48 h, read-out: DIZ. An outline of the steps:
(§1)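 Agar-cup diffusion: 1 mL of 6 h broth culture seeded per 100 mL molten sterile agar at 45 °C and poured into plates. 8 mm cups cut, each filled with 0.1 mL of 1 mg/mL test solution. Incubated 37 °C for 24 h, 48 h for C. albicans. DMSO control per organism. Inhibition zone diameter in mm, mean of three measurements.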

For experiment [2], the system named is Escherichia coli. Put plainly: Antibacterial activity against Escherichia coli ATCC 25922 assessed as growth inhibition at 1 mg/mL after 24 hrs by agar-cup diffusion method. The experiment is classed as functional. The note with it: ATCC 25922, 24 h, read-out: DIZ. A digest of the protocol:
as §1

For experiment [3], the system named is Bacillus spizizenii. The experiment can be described thus: Antibacterial activity against Bacillus subtilis ATCC 6633 assessed as growth inhibition at 1 mg/mL after 24 hrs by agar-cup diffusion method. In kind it is functional. The note with it: ATCC 6633, 24 h, read-out: DIZ. A digest of the protocol:
as §1

Experiment [4] concerns Aspergillus niger. The experiment can be described thus: Antifungal activity against Aspergillus niger assessed as growth inhibition at 1 mg/mL after 24 hrs by agar-cup diffusion method. In kind it is functional, organism-based. A digest of the protocol: as §1
Experiment [5] deals with Candida albicans. Put plainly: Fungicidal activity against Candida albicans ATCC 10231 after 18 hrs. The note with it: ATCC 10231, 18 h. In kind it is functional. An outline of the steps:
(§2)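 Continuation of the broth-dilution MIC test. A loopful from each tube without visible growth spread on a quarter of a Mueller-Hinton agar plate and incubated 18 h. Lowest concentration giving no growth on subculture taken as the MBC.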

Experiment [6] deals with Candida albicans. The experiment can be described thus: Antifungal activity against Candida albicans ATCC 10231 assessed as growth inhibition after 48 hrs by two-fold serial dilution assay. In kind it is functional. Particulars: ATCC 10231, 48 h. An outline of the steps: (§3)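 Twofold serial broth dilution run on compounds giving inhibition zones of 13 mm or more. Organisms pre-grown in suitable broth at 37 °C, 24 h for bacteria and 48 h for fungi. Dilution series 200, 100, 50, 25, 12.5, 6.25. Each 5 mL tube inoculated with 0.1 mL and incubated 37 °C for 48 h. Tubes scored for presence or absence of growth.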

Experiment [7] deals with Escherichia coli. Put plainly: Bactericidal activity against Escherichia coli ATCC 25922 after 18 hrs. In kind it is functional. Particulars: ATCC 25922, 18 h. An outline of the steps:
as §2

In experiment [8] the test system is Escherichia coli. Put plainly: Antibacterial activity against Escherichia coli ATCC 25922 assessed as growth inhibition after 48 hrs by two-fold serial dilution assay. In kind it is functional. The note with it: ATCC 25922, 48 h. An outline of the steps: as §3
The subject of experiment [9] is Bacillus spizizenii. Put plainly: Bactericidal activity against Bacillus subtilis ATCC 6633 after 18 hrs. In kind it is functional. Particulars: ATCC 6633, 18 h. A digest of the protocol:
as §2

For experiment [10], the system named is Bacillus spizizenii. The experiment can be described thus: Antibacterial activity against Bacillus subtilis ATCC 6633 assessed as growth inhibition after 48 hrs by two-fold serial dilution assay. Particulars: ATCC 6633, 48 h. The experiment is classed as functional. An outline of the steps:
as §3

Experiment [11] relates to Staphylococcus aureus. The experiment can be described thus: Bactericidal activity against Staphylococcus aureus ATCC 6538 after 18 hrs. In kind it is functional. The note with it: ATCC 6538, 18 h. An outline of the steps:
as §2

In experiment [12] the test system is Staphylococcus aureus. The experiment can be described thus: Antibacterial activity against Staphylococcus aureus ATCC 6538 assessed as growth inhibition after 48 hrs by two-fold serial dilution assay. Particulars: ATCC 6538, 48 h. The experiment is classed as functional. An outline of the steps:
as §3

The test system of experiment [13] is Staphylococcus aureus. Put plainly: Antibacterial activity against Staphylococcus aureus ATCC 6538 assessed as growth inhibition at 1 mg/mL after 24 hrs by agar-cup diffusion method. The experiment is classed as functional. The note with it: ATCC 6538, 24 h, read-out: DIZ. An outline of the steps:
as §1

For experiment [14], the system named is Pseudomonas aeruginosa. The experiment can be described thus: Antibacterial activity against Pseudomonas aeruginosa ATCC 27853 assessed as growth inhibition at 1 mg/mL after 24 hrs by agar-cup diffusion method. Particulars: ATCC 27853, 24 h, read-out: DIZ. In kind it is functional. An outline of the steps:
as §1

For experiment [15], the system named is Pseudomonas aeruginosa. The experiment can be described thus: Bactericidal activity against Pseudomonas aeruginosa ATCC 27853 after 18 hrs. The experiment is classed as functional. The note with it: ATCC 27853, 18 h. An outline of the steps:
as §2

Experiment [16] relates to Pseudomonas aeruginosa. The experiment can be described thus: Antibacterial activity against Pseudomonas aeruginosa ATCC 27853 assessed as growth inhibition after 48 hrs by two-fold serial dilution assay. The note with it: ATCC 27853, 48 h. The experiment is classed as functional. An outline of the steps: as §3

Structures are written as SMILES. ≈ marks a conversion by molar mass, not a printed value. Calls of active or inactive are those of the source.

The term MFC denotes the smallest concentration meeting the test's criterion for killing the fungus. A low value points to more potent killing. What is called MIC is the least concentration at which growth counts as inhibited. By MBC is commonly meant the smallest concentration meeting the test's criterion for killing.

On to `CCOC(=O)c1sc(NC(=O)C(F)(F)F)nc1C`, for which the zone of inhibition at 1000 µg/mL in experiment [1], in experiment [2], in experiment [3], in experiment [13] and in experiment [14] was more than 13 mm throughout. The “growth inhibition (GI)” value in experiment [4] was “inactive”. Also, the minimum fungicidal concentration (MFC) in experiment [5] was found to be 100 µg/mL (≈ 354 µM). The MIC in experiment [6], in experiment [8], in [10] and in experiment [12] was 100 µg/mL (≈ 354 µM) throughout. The MBC in experiment [7], in [9] and in [11] was 100 µg/mL (≈ 354 µM) each time.

As to `Cc1ccc(NC(=S)Nc2nc(C)c(C(=O)NN)s2)cc1`, the zone of inhibition at 1000 µg/mL in [1], in experiment [2], in [3], in experiment [13] and in experiment [14] was more than 13 mm each time. Besides, the “growth inhibition (GI)” value in [4] was “inactive”. In experiment [5], this molecule came in with an MFC of 100 µg/mL (≈ 311 µM). For the same molecule, the MIC turned out to be 100 µg/mL (≈ 311 µM) in experiment [6]; 50 µg/mL (≈ 156 µM) in [16]; 100 µg/mL (≈ 311 µM) in experiment [8]; 50 µg/mL (≈ 156 µM) in experiment [10]; 25 µg/mL (≈ 77.8 µM) in [12]. In addition, the MBC was 100 µg/mL (≈ 311 µM) in [15], 100 µg/mL (≈ 311 µM) in experiment [7], 50 µg/mL (≈ 156 µM) in [9] and 25 µg/mL (≈ 77.8 µM) in experiment [11].
